Screening data from PubChem.
A selection: hits, their analogues and other compounds. The true share with any hit is near 4.9%.
STAT1 blocker = STAT1 signaling inhibition; NIH 3T3 STAT1-luciferase reporter, IFN-gamma, luminescence; inhibition, % at 5.5 µM; 200,000 compounds, 0.35% hits;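 active = inhibition above a set limit, the mean inhibition across all tested compounds plus 3 SD, cut at about 34% in these data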
STAT1 act-1 = increases IFN-gamma driven STAT1 reporter signal; NIH 3T3 STAT1-luciferase reporter, luminescence; 100% = IFN-gamma alone, no compound; activation (% of control), % at 5.5 µM; 200,000 compounds, 2.6% hits;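 active = activation above the screen-wide mean activation plus 3 SD, cut at about 130% in these data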
STAT3 act-1 = increases IL-6 driven STAT3 reporter signal. U3A cells, IL-6 STAT3-luciferase reporter, luminescence; 100% = signal with IL-6 EC80 alone. activation (% of control), % at 5.6 µM. 190,000 compounds, 0.91% hits. AID 871;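 active = activation above the screen-wide mean of compound activation plus 3 SD, cut at about 130% in these data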
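Assay system – human STAT1-deficient U3A cells with stable STAT3-luciferase reporter · Also added – IL-6 (33 ng/mL) · Schedule – compound 1 h, then IL-6 6 h at 37 °C · Technique – reporter luminescence signal · Evaluation – % activation versus median of IL-6-stimulated wells · Benchmarks – IL-6-only wells as 100% reference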
NF-kB neuron act = compounds increasing NF-kB expression in human neuronal cells; NF-kB reporter expression; stronger effect = higher value; fold change at 12.5 µM; 190,000 compounds, 1.6% hits; in the data active = fold change above about 3.3
STAT3 inh = STAT3 signaling inhibition. 190,000 compounds, 0.89% hits. U3A cells, IL-6 STAT3-luciferase reporter, luminescence; host cell line lacks STAT1. inhibition, % at 5.5 µM. AID 862;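 active = inhibition above the mean inhibition across all screened compounds plus 3 SD, cut at about 44% in these data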
APP 5'UTR act = activates APP 5'UTR luciferase reporter | activation, % at 2 µM | 190,000 compounds, 1% hits | SH-SY5Y APP 5'UTR luciferase reporter, luminescence; zero percent = DMSO vehicle wells | AID 1276;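 active = activation above a set limit, based on mean plus 3 SD of controls, cut at about 140% in these data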
STAT3 act-2 = STAT3 activation, confirmation assay; shares compounds with STAT3 act-1; U3A STAT3-luciferase reporter, IL-6 potentiation, luminescence; U3A cells lack STAT1; 100 means same as IL-6 alone; potentiation (% of control), % at 5.7 µM; 1,200 compounds, 64% hits; AID 1267;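 active = percent activation of the STAT3 luciferase reporter above a set limit taken from the earlier primary screen, cut at about 130% in these data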
NFkB act 2 = NF-kappaB activation in STAT3 activator counter-screen | 1,200 compounds, 11% hits | activation (% of control), % at 5.7 µM | shares compounds with STAT3 act-1 | AID 1309 | human cells, NF-kappaB reporter activation; in the data active = activation above about 120%;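 also: reporter induced by TNF-alpha stimulation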
STAT1 act-2 = counter-screen for STAT3 activators: STAT1 activation | AID 1318 | shares compounds with STAT3 act-1 | 1,200 compounds, 13% hits | activation (% of control), % at 5.7 µM | NIH 3T3 STAT1-luciferase reporter, IFN-gamma, luminescence;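 active = activation above the solvent-only control well mean plus 3 SD, set per screening run, cut at about 120% in these data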
Each line names hits and unclear results; the compound was inactive in the other large screens (follow-up assays come after a bar, where shown).

Cc1nc(COC(=O)c2cc(O)c3ccccc3c2O)cs1	STAT3 act-1 140 | STAT3 act-2 inactive | NFkB act 2 inactive | STAT1 act-2 inactive
Cc1ccc(C(O)c2nc3ccccc3n2C(C)C)cc1 (centres undefined)	none
O=C(Nc1ccc(F)cc1)c1ccccc1	none
COc1nc(-c2ccc(C)cc2)ccc1-c1noc(-c2ccco2)n1	none
Cc1[nH]n(-c2ccccc2)c(=O)c1/C=C1/C=c2ccccc2=N1	STAT3 act-1 156 | STAT3 act-2 170 | NFkB act 2 inactive | STAT1 act-2 inactive
O=C1NC(c2cccs2)Nc2sc3c(c21)CCCC3 (centres undefined)	STAT3 act-1 143 | STAT3 act-2 139 | NFkB act 2 125 | STAT1 act-2 inactive
c1ccc2c(c1)[nH]c1c(N3CCN(C4CCCCC4)CC3)ncnc12	none
COc1ccnc(Nc2ccc(C)c(C)c2)c1C#N	STAT3 act-1 143 | STAT3 act-2 inactive | NFkB act 2 inactive | STAT1 act-2 inactive
Cc1cccc(NS(=O)(=O)c2cccs2)n1	none
O=C1c2cccc3cccc(c23)C(=O)N1c1ccncc1	none
CC(C)(CO)N=Cc1c(O)[nH]c2ccccc12	STAT3 act-1 142 | STAT3 act-2 137 | NFkB act 2 inactive | STAT1 act-2 inactive
C/C(=N\NC(=O)C1=NNC(=O)C1C)c1cccs1 (centres undefined)	none
CCOc1ccc(/C=C/[N+](=O)[O-])c2ccccc12	STAT3 act-1 137 | STAT3 act-2 inactive | NFkB act 2 inactive | STAT1 act-2 inactive
Cc1ccc(C(=O)N2CCN3C(=O)c4ccccc4C23c2ccc(Cl)cc2)cc1 (centres undefined)	STAT3 act-1 559 | STAT3 act-2 487 | NFkB act 2 126 | STAT1 act-2 inactive
Cc1ccc(Cn2c(=O)c3ccccc3n3nc(C)cc23)cc1	none
CC(=O)c1ccc(N2C(=O)[C@@H]3C(CCC(N)=O)NC4(C(=O)Nc5c4ccc(Cl)c5C)[C@@H]3C2=O)cc1 (some centres undefined)	STAT3 act-1 137 | STAT3 act-2 inactive | NFkB act 2 inactive | STAT1 act-2 inactive
N#CCCS(=O)(=O)c1nnnn1-c1ccccc1	none (no result: NF-kB neuron act)
COc1ccccc1-c1nnc(Nc2nc3c(OC)cccc3s2)o1	STAT3 act-1 142 | STAT3 act-2 inactive | NFkB act 2 137 | STAT1 act-2 141
Oc1ccc2ccccc2c1/C=N/c1nc2c(s1)CCCC2	STAT3 act-1 154 | STAT3 act-2 136 | NFkB act 2 inactive | STAT1 act-2 inactive
N#C/C(=C\c1cccs1)C(=O)NCc1ccccc1	none
C=CCn1c(=O)c2ccccc2n2c(SCc3nc4ccccc4s3)nnc12	STAT3 act-1 144.2 | STAT3 act-2 141.8 | NFkB act 2 122.5 | STAT1 act-2 135.5
Cc1ccc(OCCCC(=O)Nc2nc3ccccc3[nH]2)cc1	none
COCCCNC(=O)c1cccn2c(=O)c3cc4ccccc4cc3nc12	none
Nc1nc(NCc2ccco2)nn1-c1ccccc1	STAT3 act-1 147 | STAT3 act-2 inactive | NFkB act 2 inactive | STAT1 act-2 inactive
CCOc1ccccc1-n1nnnc1SCc1nc2ccccc2s1	STAT3 act-1 166 | STAT3 act-2 156 | NFkB act 2 inactive | STAT1 act-2 128
COc1ccc(Oc2nc(-c3ccccn3)ncc2OC)cc1	none
O=C(OCc1nc2ccccc2s1)C1CCN(S(=O)(=O)c2cccs2)CC1	STAT3 act-1 144 | STAT3 act-2 140 | NFkB act 2 123 | STAT1 act-2 131
CSc1nc2ccc(NC(=O)C3=NNC(=O)CC3)cc2s1	STAT3 act-1 141 | STAT3 act-2 151 | NFkB act 2 inactive | STAT1 act-2 inactive
O=C(c1ccc(Br)cc1)c1sc(N2CCOCC2)nc1-c1ccccc1	none
CC(=NCCN1CCN(C(C)=C2C(=O)c3ccccc3C2=O)CC1)C1=C(O)CC(C)(C)CC1=O	none
O=C(Nc1nc(-c2cccs2)cs1)c1cccc(S(=O)(=O)N2CCCCCC2)c1	STAT3 act-1 140 | STAT3 act-2 inactive | NFkB act 2 inactive | STAT1 act-2 125
O=C(Nc1ccccc1N1CCCC1)c1cc2ccccc2o1	STAT3 act-1 152 | STAT3 act-2 140 | NFkB act 2 124 | STAT1 act-2 134
CCN1/C(=C/c2cc[n+](CCCS(=O)(=O)[O-])c3ccccc23)Sc2ccccc21	none
Cc1[nH]c2ccccc2c1CN1CCc2ccccc2C1	STAT3 act-1 158 | STAT3 act-2 inactive | NFkB act 2 inactive | STAT1 act-2 inactive
O=C(N/N=C/C(Cl)=C/c1ccccc1)c1ccncc1	none
O=C(NCc1cccnc1)NC1CC(=O)N(c2ccc3c(c2)OCCO3)C1 (centres undefined)	none
O=C(CC1NC(=O)NC1=O)Nc1ccc(Cl)cc1 (centres undefined)	none
COc1ccccc1/C=N/N(C(C)=O)c1nc(-c2ccc(F)cc2)cs1	STAT3 act-1 194 | STAT3 act-2 185 | NFkB act 2 126 | STAT1 act-2 150
O=C(O)CCC(=O)Nc1nc2ccccc2s1	none
O=C(COc1ccc([N+](=O)[O-])cc1)Nc1ccc(CN2CCOCC2)cc1	none
COc1ccc(N=Cc2cc3c(cc2O)OC(N)=C(C#N)C3c2ccccc2)cc1 (centres undefined)	none
CCOC(=O)CSc1ncnc2c1cnn2-c1ccccc1	STAT3 act-1 138 | STAT3 act-2 inactive | NFkB act 2 inactive | STAT1 act-2 inactive
O=C(Nc1nc(-c2ccc(F)cc2)cs1)c1cnccn1	none
Cc1nc2nc(-c3ccccc3)nn2c(C)c1Cl	STAT3 act-1 178.7 (no result: NF-kB neuron act) | STAT3 act-2 168.9 | NFkB act 2 125.9 | STAT1 act-2 137.7
CCC(=O)NCCSc1c[nH]c2ccccc12	STAT3 act-1 145 | STAT3 act-2 141 | NFkB act 2 inactive | STAT1 act-2 inactive
N#Cc1ccc(CSc2nnc(-c3c[nH]c4ccccc34)n2-c2ccccc2)cc1	none
